Experimental data collected from several papers.
Each line is one published result; the experiments were not run side by side.
Target: Cyclin-dependent kinase 11B (CDK11B, Homo sapiens, UniProt P21127)
Method: competition with immobilised ligand

Structure (SMILES)	assay	setting	remaining binding [%]
C[C@@H]1CCN(c2nccc(-c3cnn4ncccc34)n2)C1	binding	1 µM	97
O=C(c1ccc(Nc2nccc(-c3cc4ccccc4s3)n2)cc1)N1CCC(N2CCCC2)CC1	binding	1 µM	71
CN(c1ccnc(CNc2nc(Nc3ccc4c(c3)CC(=O)N4)ncc2C(F)(F)F)n1)S(C)(=O)=O	cell-free assay	1 µM	91
C=CC(=O)N1CCC(C(=O)NCC(=O)N2CCN(c3nc(-c4cnc(N)nc4C(F)F)nc(N4CCOCC4)n3)CC2)CC1	binding	1 µM	100
CN(CCCC(F)(F)F)c1nccc(-c2cnn3ncccc23)n1	binding	1 µM	94
N#CC1(c2ccccn2)CCN(Cc2cc(C(=O)N3CCCC3)c(=O)n3ccccc23)CC1	cell-free assay	1 µM	80
CC1CCCN1c1nccc(-c2cnn3ncccc23)n1 (stereo not drawn)	binding	1 µM	100
C[C@@H](c1ccc(-n2cnc3c(N)ncnc32)cc1)N1CCc2nn(C)c(Cc3ccccc3)c2C1=O	binding	0.1 µM	86
COc1cnc(Nc2cccc(S(N)(=O)=O)c2)nc1N1CCN(c2ccccc2)CC1	binding	1 µM	99
CSc1cccnc1N1CCN(Cc2nc3ccccc3[nH]2)CC1	cell-free assay	1 µM	100
O=C(NCCCN1CCOCC1)c1ccc(Nc2ncc(Cl)c(-c3ccc(Cl)s3)n2)cc1	binding	1 µM	33
CNC(=O)[C@@H]1CC[C@@H](n2c(-c3ccc4cnccc4c3)nc3ccc(C(=O)NCc4cccc(C(N)=O)c4)cc32)C1	binding	1 µM	100
Cc1cnn2ncc(-c3ccnc(N(C)C)n3)c2c1	binding	1 µM	95
CN(C)C(=O)Cn1cc(-c2nc([C@@](C)(c3ccc(-c4cnc(N)nc4)cc3)C3CC3)no2)cn1	cell-free assay	1 µM	79
FC(F)(F)Oc1cccc(-c2cnc3ccc(-c4ccncc4)nn23)c1	cell-free assay	5 µM	100
N[C@H]1CCN(c2nccc(-c3cnn4ncccc34)n2)C1	binding	1 µM	100
CO[C@H]1CC[C@H](CNc2ccc(S(=O)(=O)NC(=O)c3ccc(N4CCN(CC5=C(c6ccc(Cl)cc6)CC(C)(C)CC5)CC4)cc3Oc3cnc4[nH]ccc4c3)cc2[N+](=O)[O-])CC1	cell-free assay	1 µM	98
Cc1cnc(Nc2ccc(C(=O)N3CCC(N4CCCC4)CC3)cc2)nc1-c1cc2ccccc2s1	binding	1 µM	100
Cc1nc(Cc2cccc(C(F)(F)F)c2)sc1-c1ccc(C(N)=O)nc1	cell-free assay	1 µM	97
CN(C)c1nccc(-c2cnn3ncccc23)n1	binding	1 µM	100
O=C(Nc1c[nH]nc1C(=O)NC1CCNCC1)c1cc(F)cc(F)c1	binding	1 µM	86
